A short description of data set [1]: folding enthalpy; higher = less favourable; fluorescence melt of hairpins on a sequencing array, two-state fit. As to conditions: sodium 0.088 M. An outline of the steps: (§1)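 Folding enthalpy and melting temperature were estimated with bootstrapped two-state fits and combined across four replicates by inverse-variance weighting, with fitted temperatures raised by 9.35 °C to match UV melts. The data were Cy3 fluorescence of library hairpins, with annealed Cy3 and quencher oligos, on a sequenced MiSeq flow cell in 50 mM Na-HEPES pH 8.0, 25 mM NaCl, imaged in 2.5 °C steps up to 60 °C and normalised to pre-quench Cy3 and control constructs.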

Data set [2] can be described thus: melting temperature; fluorescence melt of hairpins on a sequencing array, two-state fit, raised by 9.35 °C to match UV melts. As to conditions: sodium 0.088 M. The essentials: as §1

In the case of GCTATGGCGAAAGCCAGC (((..(((....)))))), in data set [1], the folding enthalpy was -11.2 kcal/mol. The Tm in data set [2] came to 42.6 °C.
With GCTATGGGAAACCATAAC (.(((((....))))).), the folding enthalpy in data set [1] is -12.8 kcal/mol. In addition, the Tm in data set [2] is 28.7 °C.
On the same counts, the results for GCTATGGGAAACCGTAGC ((((.((....)).)))) are -44.1 kcal/mol and 51.9 °C.
For GCTATGGGAAACTGTAGC ((((..(....)..)))), in data set [1], the folding enthalpy is -25.2 kcal/mol. Further, in data set [2], the Tm was 36 °C.
As for GCTATTGAAAAATAGC ((((((....)))))), the folding enthalpy in data set [1] was -31.2 kcal/mol. For the same sequence, the Tm in data set [2] worked out at 49.5 °C.
GCTATTGCGAAAGCAAGC (((..(((....)))))): in data set [1], the folding enthalpy was -10.2 kcal/mol. The Tm in data set [2] was determined as 42.2 °C.
For GCTCAACCGAAAGGTAGC (((..(((....)))))), in that order: -18.4 kcal/mol and 39.4 °C.
On the same counts, the results for GCTCAACGAAAGTTCAGC (((.(((....))).))) are -23.6 kcal/mol and 37.6 °C.
For GCTCAAGGAAACTTGAGC (((((((....))))))), the folding enthalpy in data set [1] is -46.3 kcal/mol. Moreover, in data set [2], the Tm is 64.4 °C.
Turning to GCTCAAGGAAACTTGGGC ((.((((....)))).)), the folding enthalpy in data set [1] was -37.4 kcal/mol. Besides, in data set [2], the Tm stood at 50 °C.
For GCTCACCGAAAGGTCAGC (((.(((....))).))), in that order: -26.3 kcal/mol and 44.2 °C.
For GCTCACCGAAAGGTTAGC (((.(((....))).))), in that order: -31 kcal/mol and 49.9 °C.
GCTCACGAAAGTGAGAGC ((((((....)))..))): in data set [1], the folding enthalpy is -13.7 kcal/mol. Moreover, the Tm in data set [2] worked out at 59 °C.
On the same counts, the results for GCTCACGAAAGTGCAAGC ((((((....)))..))) are -17.4 kcal/mol and 39.4 °C.
For GCTCACGAAAGTGCCAGC ((((((....)))..))), in that order: -13.1 kcal/mol and 33.5 °C.
For the sequence GCTCACGAAAGTGCGAGC ((((((....)))..))), the folding enthalpy in data set [1] was -19.8 kcal/mol. For the same sequence, in data set [2], the Tm was 38.7 °C.
On the same counts, the results for GCTCACGAAAGTGGAGC ((((((....))).))) are -27.5 kcal/mol and 59 °C.
For GCTCACGGAAACACGAGC ((((..(....)..)))), in that order: -25.8 kcal/mol and 34 °C.
On to GCTCACGGAAACGTAAGC (((.(((....))).))), for which, in data set [1], the folding enthalpy is -27.3 kcal/mol. Besides, the Tm in data set [2] came out at 41.8 °C.
Turning to GCTCAGCGAAAGCACAGC (((..((....))..))), in data set [1], the folding enthalpy was -14.9 kcal/mol. Besides, in data set [2], the Tm worked out at 39.7 °C.
For GCTCAGCGAAAGCAGTGC ((.(.((....)).).)), in that order: -13.2 kcal/mol and 44.4 °C.
Take GCTCAGCGAAAGCCGCGC ((.(.((....)).).)): the folding enthalpy in data set [1] is -17.8 kcal/mol. For the same sequence, the Tm in data set [2] is 42 °C.
On the same counts, the results for GCTCAGCGAAAGCCGGGC ((.(.((....)).).)) are -17.1 kcal/mol and 45.4 °C.
On the same counts, the results for GCTCAGCGAAAGCTAGC (((.(((....)))))) are -20 kcal/mol and 49.4 °C.
On the same counts, the results for GCTCAGCGAAAGCTCAGC (((.(((....))).))) are -15 kcal/mol and 44.7 °C.
Consider GCTCAGCGAAAGCTCCGC ((..(((....)))..)), for which the folding enthalpy in data set [1] is -8.07 kcal/mol. Besides, the Tm in data set [2] came out at 22.4 °C.
As to GCTCAGCGAAAGCTGTGC ((.((((....)))).)), the folding enthalpy in data set [1] is -21.5 kcal/mol. In addition, in data set [2], the Tm turned out to be 64.2 °C.
Turning to GCTCATCGAAAGATTAGC (((.(((....))).))), in data set [1], the folding enthalpy was -34.5 kcal/mol. The Tm in data set [2] worked out at 42.8 °C.
With GCTCCACCGAAAGGTAGC (((..(((....)))))), in data set [1], the folding enthalpy is -17.2 kcal/mol. Also, the Tm in data set [2] was found to be 33.9 °C.
On the same counts, the results for GCTCCACGAAAGTGTAGC (((.(((....))).))) are -28.9 kcal/mol and 49.2 °C.
For GCTCCAGGAAACCGGAGC (((((.(....).))))), in that order: -40.5 kcal/mol and 54.3 °C.
Turning to GCTCCAGGAAACTGAAGC (((.(((....))).))), the folding enthalpy in data set [1] was -32.5 kcal/mol. Also, in data set [2], the Tm was found to be 38.6 °C.
GCTCCCCCGAAAGGGAGC (((..(((....)))))): in data set [1], the folding enthalpy was -29.4 kcal/mol. Moreover, in data set [2], the Tm was determined as 66.1 °C.
Take GCTCCCGAAAGGGAGAGC ((((((....)))..))): the folding enthalpy in data set [1] was -11.8 kcal/mol. For the same sequence, in data set [2], the Tm was determined as 65.8 °C.
On the same counts, the results for GCTCCCGAAAGGGCAAGC ((((((....)))..))) are -15.9 kcal/mol and 42.2 °C.
On the same counts, the results for GCTCCCGAAAGGGTGAGC ((((((....)))..))) are -16.7 kcal/mol and 48.8 °C.
For GCTCCCGGAAACAGGAGC (((((.(....).))))), the folding enthalpy in data set [1] was -34.3 kcal/mol. For the same sequence, the Tm in data set [2] worked out at 49.5 °C.

Values taken from the array DNA melting data of Ke et al. (doi:10.1101/2024.01.08.574731).
